Assay results: ChEMBL document CHEMBL4130637, “25 S-Adamantyl-23-yne-26,27-dinor-1α,25-dihydroxyvitamin D3: Synthesis, Tissue Selective Biological Activities, and X-ray Crystal Structural Analysis of Its Vitamin D Receptor Complex” (J Med Chem, 2018)
Calls of active or inactive are those of the source. The rule behind the calls is not given here.

Key:
[1] = molecular target: T1, Vitamin D3 receptor (Homo sapiens, UniProt P11473); experiment: Displacement of [26,27-Methyl-3H]-1,25(OH)2D3 from recombinant human GST-tagged VDR LBD (140 to 427 residues) expressed in Escherichia coli BL21 preincubated for 30 mins followed by radioligand addition measured after 20 hrs
T1 sequence (P11473 whole entry): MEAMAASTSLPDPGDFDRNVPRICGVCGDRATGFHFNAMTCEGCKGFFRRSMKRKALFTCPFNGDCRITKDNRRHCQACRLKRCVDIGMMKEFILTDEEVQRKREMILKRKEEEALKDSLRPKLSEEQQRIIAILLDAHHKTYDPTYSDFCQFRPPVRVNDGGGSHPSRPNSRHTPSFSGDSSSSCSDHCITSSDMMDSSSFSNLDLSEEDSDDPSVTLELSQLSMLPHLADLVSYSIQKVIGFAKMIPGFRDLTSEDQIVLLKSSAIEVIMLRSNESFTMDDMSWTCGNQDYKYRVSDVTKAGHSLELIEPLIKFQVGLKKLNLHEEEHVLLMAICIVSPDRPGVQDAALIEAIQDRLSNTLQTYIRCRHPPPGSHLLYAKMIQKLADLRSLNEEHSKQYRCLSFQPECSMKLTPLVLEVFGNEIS
In short: (§1)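 GST-VDR fusion protein incubated with [3H]1,25(OH)2D3 plus unlabeled competitor over a range of concentrations. Values are means ± standard deviations of triplicate assays.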

[2] = molecular target: T2, Vitamin D3 receptor (Homo sapiens) (UniProt P11473); experiment: Displacement of [26,27-Methyl-3H]-1,25(OH)2D3 from recombinant human GST-tagged VDR LBD (140 to 427 residues) expressed in Escherichia coli BL21 preincubated for 30 mins followed by radioligand addition measured after 20 hrs relative to 1,25(OH)2D3; in short: as §1
T2 sequence (whole entry): T1 sequence (P11473 whole entry)

[3] = molecular target: T1, Vitamin D3 receptor; experiment: Transactivation of VDR (unknown origin) expressed in HEK293 cells harboring TK-Spp X 3-LUC reporter plasmid after 24 hrs by luciferase reporter gene assay; type: cell-based
In short: (§2)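 HEK293 cells transfected with pCMX-VDR and TKSpp × 3-LUC reporter. Cells treated with vehicle or ligand at 10-14 M to 10^-8 M for 24 h, then harvested. Luciferase activity assayed alongside β-galactosidase activity.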

[4] = molecular target: T2, Vitamin D3 receptor (Homo sapiens); experiment: Transactivation of VDR (unknown origin) expressed in HEK293 cells harboring TK-Spp X 3-LUC reporter plasmid after 24 hrs by luciferase reporter gene assay relative to 1,25(OH)2D3; type: cell-based; in short: as §2
[5] = molecular target: T1, Vitamin D3 receptor; experiment: Transactivation of VP16-tagged VDR (unknown origin) expressed in HEK293 cells harboring pCMX-GAL4-RXRalpha and MH100(UAS) X 4tk-LUC reporter plasmid assessed as increase in interaction with RXRalpha by […] reporter gene based mammalian two-hybrid assay; type: cell-based
[6] = molecular target: T1, Vitamin D3 receptor; experiment: Transactivation of VP16-tagged VDR (unknown origin) expressed in HEK293 cells harboring pCMX-GAL4-SRC-1 and MH100(UAS) X 4tk-LUC reporter plasmid assessed as increase in SRC-1 recruitment by […] reporter gene based mammalian two-hybrid assay; type: cell-based
[7] = molecular target: T1, Vitamin D3 receptor; experiment: Transrepression of VP16-tagged VDR (unknown origin) expressed in HEK293 cells harboring pCMX-GAL4-NCoR and MH100(UAS) X 4tk-LUC reporter plasmid assessed as increase in NCoR recruitment by […] reporter gene based mammalian two-hybrid assay; type: cell-based
[8] = molecular target: T2, Vitamin D3 receptor (Homo sapiens); experiment: Agonist activity at VDR in HEK293 cells assessed as increase in CYP24A1 gene expression at 100 nM after 24 hrs by RT-PCR method relative to 1,25(OH)2D3; type: cell-based
In short: (§3)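 Cells treated with ligand at 100 nM for 24 h. mRNA of the target gene measured by reverse transcription and quantitative real-time PCR. Expression given as percentage of that induced by an equal concentration of 1,25(OH)2D3. Significance tested versus vehicle control.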

[9] = molecular target: T2, Vitamin D3 receptor (Homo sapiens); experiment: Agonist activity at VDR in human U937 cells assessed as increase in CYP24A1 gene expression at 100 nM after 24 hrs by RT-PCR method relative to 1,25(OH)2D3; type: cell-based; in short: as §3
[10] = molecular target: T2, Vitamin D3 receptor (Homo sapiens); experiment: Agonist activity at VDR in human MG63 cells assessed as increase in CYP24A1 gene expression at 100 nM after 24 hrs by RT-PCR method relative to 1,25(OH)2D3; type: cell-based; in short: as §3
[11] = molecular target: T2, Vitamin D3 receptor (Homo sapiens); experiment: Agonist activity at VDR in human MG63 cells assessed as increase in OCN gene expression at 100 nM after 24 hrs by RT-PCR method relative to 1,25(OH)2D3; type: cell-based; in short: as §3
[12] = molecular target: T2, Vitamin D3 receptor (Homo sapiens); experiment: Agonist activity at VDR in human U937 cells assessed as increase in CAMP gene expression at 100 nM after 24 hrs by RT-PCR method relative to 1,25(OH)2D3; type: cell-based; in short: as §3
[13] = molecular target: T2, Vitamin D3 receptor (Homo sapiens); experiment: Agonist activity at VDR in human SW480 cells assessed as increase in CYP24A1 gene expression at 100 nM after 24 hrs by RT-PCR method relative to 1,25(OH)2D3; type: cell-based; in short: as §3
[14] = molecular target: T2, Vitamin D3 receptor (Homo sapiens); experiment: Agonist activity at VDR in human HaCaT cells assessed as increase in CYP24A1 gene expression at 100 nM after 24 hrs by RT-PCR method relative to 1,25(OH)2D3; type: cell-based; in short: as §3
[15] = molecular target: T2, Vitamin D3 receptor (Homo sapiens); experiment: Agonist activity at VDR in human SW480 cells assessed as increase in TRPV6 gene expression at 100 nM after 24 hrs by RT-PCR method relative to 1,25(OH)2D3; type: cell-based; in short: as §3
[16] = molecular target: T2, Vitamin D3 receptor (Homo sapiens); experiment: Agonist activity at VDR in human SW480 cells assessed as increase in E-cadherin gene expression at 100 nM after 24 hrs by RT-PCR method relative to 1,25(OH)2D3; type: cell-based; in short: as §3
[17] = molecular target: T2, Vitamin D3 receptor (Homo sapiens); experiment: Agonist activity at VDR in human HaCaT cells assessed as increase in CAMP gene expression at 100 nM after 24 hrs by RT-PCR method relative to 1,25(OH)2D3; type: cell-based; in short: as §3
[18] = Drug uptake in human MG63 cells at 1 uM after 5 mins by HPLC analysis; type: ADME, cell-based; settings: mg-63, 5 min
In short: (§4)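 MG63 cells cultured with compound (1 µM) in medium containing 10% FBS. Uptake sampled at 5 and 10 min, stability after 24 h of culture. Compound levels in cells and medium determined by HPLC.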

[19] = Drug uptake in human MG63 cells at 1 uM after 10 mins by HPLC analysis; type: ADME, cell-based; settings: mg-63, 10 min; in short: as §4
[20] = Stability in human MG63 cells assessed as parent compound remaining at 1 uM after 24 hrs by HPLC analysis; type: ADME, cell-based, MG-63; settings: read-out: Stability; in short: as §4
[21] = molecular target: T2, Vitamin D3 receptor (Homo sapiens); experiment: Transactivation of VDR (unknown origin) expressed in HEK293 cells harboring TK-Spp X 3-LUC reporter plasmid after 24 hrs by luciferase reporter gene assay relative to control; type: cell-based; in short: as §2
[22] = Drug degradation in human MG63 cells at 1 uM after 24 hrs by HPLC analysis; type: ADME, cell-based, MG-63; settings: read-out: Drug degradation; in short: as §4

IC50 [1] [nM]	inhibition [2] [%]	EC50 [3] [nM]	Emax [4] [%]	EC50 [5] [nM]	EC50 [6] [nM]	IC50 [7] [nM]	Activity [8]	Activity [9]	Activity [10]	Activity [11]	Activity [12]	Activity [13]	Activity [14]	Drug uptake [18] [%]	Drug uptake [19] [%]	remaining at 24 h, 1 µM [20] [%]	Activity [21] [%]	SMILES	also measured
0.24	50	0.03	87	> 0.14	> 1.2	0.09	160%	54%	44%	64%	96%	8%	7%	3.1	6	49	90	C=C1/C(=C\C=C2/CCC[C@]3(C)[C@@H]([C@H](C)CC#C[C@@H](O)C45CC6CC(CC(C6)C4)C5)CC[C@@H]23)C[C@@H](O)C[C@@H]1O	Activity [15]: 22%; Activity [16]: 12%; Activity [17]: 24%
–	–	–	81	–	–	–	100%	85%	58%	–	–	50%	30%	6.1	9.7	43	170	C=C1[C@H](O)CC(=C/C=C2\CCC[C@]3(C)[C@@H]([C@H](C)CC#C[C@@H](O)C45CC6CC(CC(C6)C4)C5)CC[C@@H]23)C[C@H]1O	–
–	–	–	–	–	–	–	–	–	–	–	–	–	–	3.4	2.3	70	–	C=C1/C(=C\C=C2/CCC[C@]3(C)[C@@H]([C@H](C)CCCC(C)(C)O)CC[C@@H]23)C[C@@H](O)C[C@@H]1O [CALCITRIOL]	metabolised at 24 h, 1 µM [22]: 30%
3.13	4	> 5.69	–	> 1.2	> 3.2	1.75	Active	Active	Active	Active	Active	Active	Active	6.9	9.5	90	–	C=C1/C(=C\C=C2/CCC[C@]3(C)[C@@H]([C@H](C)CC#C[C@H](O)C45CC6CC(CC(C6)C4)C5)CC[C@@H]23)C[C@@H](O)C[C@@H]1O	–
